PMC10078363 (Journal of Pineal Research, 2022)
Read-outs that look alike come from different tables or passages of the source.

What was measured:
[1] = target: T1, murine Abcg2 (Mus musculus, UniProt Q7TMS5); assay type: in vivo, mice; conditions: 30 min after i.v. melatonin 10 mg/kg
T1 sequence (Q7TMS5 1-657): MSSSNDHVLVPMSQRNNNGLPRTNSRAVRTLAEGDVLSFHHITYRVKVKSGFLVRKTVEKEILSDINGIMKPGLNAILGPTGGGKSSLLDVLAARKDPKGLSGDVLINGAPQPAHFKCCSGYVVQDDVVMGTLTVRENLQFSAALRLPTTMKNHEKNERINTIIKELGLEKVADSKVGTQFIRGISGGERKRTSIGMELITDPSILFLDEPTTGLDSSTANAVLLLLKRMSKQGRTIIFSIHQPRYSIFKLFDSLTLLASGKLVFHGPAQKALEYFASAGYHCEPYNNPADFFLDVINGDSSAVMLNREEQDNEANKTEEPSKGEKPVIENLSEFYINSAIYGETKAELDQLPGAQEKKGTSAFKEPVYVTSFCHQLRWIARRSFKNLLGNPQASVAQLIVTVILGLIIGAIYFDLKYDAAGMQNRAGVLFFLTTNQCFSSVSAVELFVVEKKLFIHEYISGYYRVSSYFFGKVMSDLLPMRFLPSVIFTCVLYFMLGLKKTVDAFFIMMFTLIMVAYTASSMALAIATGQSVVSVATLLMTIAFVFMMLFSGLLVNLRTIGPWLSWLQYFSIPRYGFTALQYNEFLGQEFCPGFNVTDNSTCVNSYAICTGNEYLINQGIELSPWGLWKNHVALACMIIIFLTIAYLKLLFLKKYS

[2] = Transepithelial transport assay in parental MDCK‐II cells; assay type: in vitro ADME, canine; conditions: dog, with Ko143 1 µM
Outline: (§1)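 MDCK-II monolayers, parental or transduced with an ABCG2 variant, in Hanks' balanced salt solution with 25 mM HEPES. Both sides are refreshed with or without Ko143 (1 µM). Test compound (8–10 µM) is added to one side, and the opposite side is sampled at 1, 2, 3 and 4 h. Analysis is by HPLC-UV at 310 nm. Ratio is apically directed % over basolaterally directed % at 4 h; n ≥ 3, mean ± SD.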

[3] = target: T1, murine Abcg2; assay: Transepithelial transport assay in MDCK‐II cells transduced with murine Abcg2; assay type: in vitro ADME; conditions: mAbcg2 MDCK‐II, +Ko143 (1 µM); Mel 10 µM, 6‐SO‐Mel 8 µM, 6‐OH‐Mel 10 µM
Outline: as §1

[4] = system: ovine ABCG2; assay: Transepithelial transport assay in MDCK‐II cells transduced with ovine ABCG2; assay type: in vitro ADME; conditions: oABCG2 MDCK‐II, +Ko143 (1 µM); Mel 10 µM, 6‐SO‐Mel 8 µM, 6‐OH‐Mel 10 µM
Outline: as §1

[5] = system: human ABCG2; assay: Transepithelial transport assay in MDCK‐II cells transduced with human ABCG2; assay type: in vitro ADME; conditions: with Ko143 1 µM
Outline: as §1

[6] = system: murine Abcg2; assay type: in vivo; conditions: male, FVB/N, mouse, plasma, oral, 10 mg/kg body weight, Abcg2−/− male mice, 1 h after oral melatonin 10 mg/kg
Outline: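 Male Abcg2−/− and wild-type mice (FVB/N background, n = 8) are dosed orally in the morning with 10 mg/kg melatonin in 10% ethanol/40% PEG/50% saline. Plasma and tissues are taken at 1 h. Samples are precipitated with acetonitrile, then a melatonin-d4 internal standard is added. Analysis is LC-MS/MS on C18 with a water/methanol gradient (1 mM ammonium formate, 0.01% formic acid). Hydroxylated metabolites are reported as arbitrary units. Groups are compared by t-test or Mann–Whitney.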

[7] = system: murine Abcg2; assay type: in vivo, mice; conditions: female, FVB/N, mouse, intravenous, 10 mg/kg body weight, Abcg2−/− lactating female mice, 30 min after i.v. melatonin 10 mg/kg
[8] = wild‐type lactating female mice

SMILES | Milk levels (relative abundance) ([1]; Abcg2−/− lactating female mice) | Milk to plasma ratio (relative abundance) ([1]; Abcg2−/− lactating female mice) | Fold higher milk concentration/levels in wild‐type compared with Abcg2−/− ([1]; lactating female mice) | Fold higher milk to plasma ratio in wild‐type compared with Abcg2−/− ([1]; lactating female mice) | Milk levels (relative abundance) [1, 8] | Milk to plasma ratio (relative abundance) [1, 8] | efflux ratio at 4 h [2] | Relative efflux transport ratio (basal to apical % / apical to basal %) at 4 h [3] | Relative efflux transport ratio (basal to apical % / apical to basal %) at 4 h [4] | efflux ratio at 4 h [5] | concentration at 1 h [6] | concentration at 30 min ([7]; milk, Milk concentration) | Kp at 30 min ([7]; milk, Milk to plasma ratio) | concentration at 30 min ([7]; plasma, Plasma concentration)
COc1ccc2[nH]c(O)c(CCNC(C)=O)c2c1 [2‐OH‐Mel, 2‐hydroxymelatonin] | 1.42 ± 0.66 arbitrary units | 1.75 ± 0.29 arbitrary units | around twofold | around twofold | 2.90 ± 1.24 arbitrary units | 3.68 ± 1.34 arbitrary units | – | – | – | – | – | – | – | –
COc1ccc2[nH]cc(CCNC(C)=O)c2c1 [melatonin] | – | – | almost twofold | – | – | – | 1.05 ± 0.06 | 1.00 ± 0.06 | 0.99 ± 0.11 | 1.02 ± 0.07 | 9.39 ± 4.59 ng/mL | 6340 ± 3870 ng/mL | 0.02 ± 0.01 | 288000 ± 89300 ng/mL
